From ChEMBL document CHEMBL2062375, “Discovery of an orally efficacious inhibitor of anaplastic lymphoma kinase” (J Med Chem, 2012)

Key:
[1] = Volume of distribution in SCID mouse at 1 mg/kg, iv; type: ADME, organism-based; set-up: dose 1 mg/kg, route intravenous; conditions: in vivo
Method in brief: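 Mouse IV PK: lateral tail vein dosing, 100 μL in 3% DMSO/30% Solutol/67% PBS; trunk blood from three mice per time point over 6 h. Plasma precipitated with acetonitrile, drug quantified by LCMS/MS against internal standard; noncompartmental analysis.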

[2] = AUC in Sprague-Dawley rat at 1 mg/kg, iv; type: ADME, organism-based; set-up: dose 1 mg/kg, route intravenous; conditions: plasma
Method in brief: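 Rat PK. IV via the lateral tail vein, 1 mL/kg in 3% DMSO/30% Solutol/67% PBS, or oral gavage at 5 mL/kg in 40% HPβCD, after an overnight fast. Serial tail-vein blood was taken into heparin over 6 h. Plasma was acetonitrile-precipitated and analysed by LC-MS/MS. Parameters were noncompartmental, n = 3, mean ± SEM.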

[3] = Cmax in Beagle dog at 10 mg/kg, po; type: ADME, organism-based, Canis lupus familiaris; set-up: dose 10 mg/kg, route oral; conditions: in vivo
Method in brief: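 Dog and monkey PK. IV 0.5 mL/kg in 40% HPβCD via the saphenous vein. Oral dosing was 1 mL/kg by gavage in dogs and 2 mL/kg by nasogastric tube in monkeys, after an overnight fast. Serial femoral-vein blood was taken into heparin over 24 h. Plasma was acetonitrile-precipitated and analysed by LC-MS/MS. Parameters were noncompartmental, n = 3, mean ± SEM.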

[4] = AUC (0 to 12 hrs) in rat 10 mg/kg, po; type: ADME, organism-based; set-up: time < 12 hr, dose 10 mg/kg, route oral; conditions: plasma
Method in brief: (§1)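 Rat oral dose escalation at 10, 30, 55 and 100 mg/kg. Gavage at 5 mL/kg in 40% HPβCD after an overnight fast. Serial tail-vein blood was drawn into heparinized tubes. Plasma was protein-precipitated with acetonitrile and assayed by LC-MS/MS. Cmax and AUC0–12 were derived noncompartmentally; n = 2 at 10 mg/kg.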

[5] = AUC (0 to 12 hrs) in rat 30 mg/kg, po; type: ADME, organism-based; set-up: time < 12 hr, dose 30 mg/kg, route oral; conditions: plasma; method in brief: as §1
[6] = Plasma concentration in SCID mouse xenografted with human KARPAS299 cells expressing NPM-ALK at 30 mg/kg, po after 2 hrs by LC-MS/MS analysis; type: ADME, organism-based, KARPAS-299; set-up: dose 30 mg/kg, route oral
Method in brief: (§2)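 Pharmacodynamic study: SCID mice bearing subcutaneous Karpas-299 xenografts given single 30 mg/kg oral dose; plasma drug levels measured by LCMS/MS, reported as mean ± SEM.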

[7] = Drug level in SCID mouse tumor xenografted with human KARPAS299 cells expressing NPM-ALK at 30 mg/kg, po after 2 hrs by LC-MS/MS analysis; type: ADME, organism-based, Neoplasm, KARPAS-299; set-up: dose 30 mg/kg, route oral; conditions: read-out: Drug uptake
[8] = Plasma concentration in SCID mouse xenografted with human KARPAS299 cells expressing NPM-ALK at 30 mg/kg, po after 6 hrs by LC-MS/MS analysis; type: ADME, organism-based, KARPAS-299; set-up: dose 30 mg/kg, route oral; method in brief: as §2

- Vd [1]: 0.8 L/kg
- AUC [2]: 989 ng·h/mL
- Cmax [3]: 427 ng/mL
- AUC(0-t) at 12 h [4]: 2570 ng·h/mL
- AUC(0-t) at 12 h [5]: 10900 ng·h/mL
- concentration at 2 h [6]: 4180 ng/mL
- concentration at 2 h [7]: 2630 ng/g
- concentration at 6 h [8]: 3840 ng/mL
Compound: COc1c(Nc2ncc(Cl)c(N[C@H]3[C@@H](C(N)=O)[C@@H]4C=C[C@H]3C4)n2)ccc2c1CC[C@@H](N1CCOCC1)CC2
